A short description of assay [1]: S. cerevisiae growth inhibition in permissive medium (OD615), pilot counter-assay for S. cerevisiae lifespan shortening project, permissive growth control (AID 705;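 active = growth inhibition above 25% in both replicates, a cutoff set 3 SD above the mean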). The following applies: OD615, 24 h, at 10 µM, active compounds read high. The procedure, abridged:
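Timing: 24 h exposure, 30 °C / Material: Saccharomyces cerevisiae strain carrying genetically modified DeaD replicative-lifespan system / Signal: OD at 615 nm / Compound: 10 µM single dose, 0.25% DMSO / Medium: SC raffinose/galactose permissive medium / Evaluation: reduction in yeast growth (OD615)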

Assay [2] can be described thus: S. cerevisiae growth inhibition in restrictive medium, OD615, pilot screen, restrictive growth control, yeast lifespan reduction project (AID 706;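 active = growth inhibition above a set limit, 3 SD over mean compound inhibition, in both replicates, cut at about 43% in these data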;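 note: modified DeaD lifespan yeast strain shifted to restrictive glucose medium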). The note with it: OD615, 48 h, at 10 µM, active compounds read high. The procedure, abridged:
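System: Engineered S. cerevisiae DeaD strain | Detection: OD615 | Buffer or medium: CSMM-D glucose medium | Doses: 10 µM compound, 0.25% DMSO | Timing: 4 h pre-growth plus 48 h compound exposure, 30 °C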

Assay [3] is described as follows: doxorubicin toxicity protection in MRP-1 cells – H69AR cells, CellTiter-Glo, duplicate, MRP-1 activator project, pilot screen (AID 807;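 active = viability increase at or above a cutoff of the median across tested compounds plus 3 SD, cut at about 8.5% in these data, passing the limit was not always enough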;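 note: compound pretreatment 18-22 h then 72 h combined with doxorubicin; 0% = doxorubicin alone and 100% = vehicle without doxorubicin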). The note with it: H69AR viability with doxorubicin, CellTiter-Glo luminescence; at 10 µM; active compounds read high. (In general: ATP-based viability assays read luminescence as a measure of living cells.)
Assay [4] in a line: viability of HCT116 without oncogenic beta-catenin – human colon tumor cells, pilot screen (AID 823;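 active = cell viability at or below a set limit in both duplicate runs, the limit being the all-compound median minus 4 SD, cut at about 23% in these data, passing the limit was not always enough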;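 note: 0% = wells killed by 20 µM Hyamine and 100% = untreated DMSO cell wells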). The following applies: HCT116 beta-catenin knockout viability, CellTiter-Glo, 60 h; at 10 µM; active compounds read low.
Assay [5] is described as follows: viability of PTEN-null HCT116 cells – cell-based, HCT116 clonal line, CellTiter-Glo, pilot screen (AID 824;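 active = viability at or below 27.92% in each of two runs, the all-compound median minus 4 SD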;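 note: 0% = 20 µM Hyamine control and 100% = vehicle cell control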). The note with it: HCT116 PTEN-deleted viability, 60 h, at 10 µM, active compounds read low.
Assay [6] in a line: RAM pathway blockade in budding yeast – dse1pr::URA3 reporter, 5-FOA selection, pilot screen (AID 869).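 Note: 0% = DMSO wells with no growth and 100% = 10 µM 1-NA-PP1 with full growth; RAM network block rescues cells from 5-FOA so hits raise OD615 growth.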 The note with it: S. cerevisiae dse1pr::URA3 5-FOA growth, OD615, 2 d; at 10 µM; active compounds read high; strain carries analog-sensitive mutant Cbk1 kinase.
The nature of assay [7]: RAM signaling pathway blockade in yeast – S. cerevisiae, Pdr1DBD-CYC8 efflux-inhibited sensitized strain, primary screen (AID 1298;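 active = RAM network inhibition above 8.4% in each of two replicates, 3 SD over the compound average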;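 note: 0% = DMSO untreated cells without growth and 100% = 10 µM 1-NA-PP1 full growth; higher means more yeast growth rescued from 5-FOA killing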). The note with it: S. cerevisiae cbk1-as DSE1-URA3 strain, 5-FOA growth OD615, 2 d; at 50 µM; active compounds read high.

Molecules are shown by their SMILES. Unmarked numbers belong to inactive results. Records with an inconclusive call do not appear. The source made the active and inactive calls.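 Rule for the calls, unless noted: active = inhibition over a set limit, the all-compound mean plus 3 SD, in both replicate runs; inconclusive = over that limit in just one replicate run; inactive = at or under that limit in both runs.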

The text below walks through data of PubChem BioAssay.

The term viability denotes a read-out of living cells in per cent, often relative to untreated cells. The term inhibition denotes the relative decrease from the control value, in per cent.

As for `Cc1ccc(C2/C(=C(/O)c3ccccc3)C(=O)C(=O)N2CCN2CCOCC2)o1` (stereo not drawn), the growth inhibition in assay [1] was 8.83%; in assay [2], 8.54%. In addition, the viability increase in assay [3] was -1.8%. For the same molecule, the figures for the viability in assay [4] and in assay [5] were 104% and 96.7%, respectively. Moreover, the inhibition in assay [6] was 0.095%. In addition, the RAM network inhibition in assay [7] is -0.05%.
For `O=C(CC1Oc2ccccc2NC1=O)NCCCN1CCN(Cc2ccccc2)CC1` (stereo not drawn), the growth inhibition in assay [1] was 2.54%; in assay [2], -3.21%. In addition, the viability increase in assay [3] was -3.71%. Further, the values for the viability in assay [4] and in assay [5] were 94.3% and 93.3%, respectively. The inhibition in assay [6] is 1.56%. Further, in assay [7], the RAM network inhibition was 5.35%.
Regarding `O=C(Nc1sc2c(c1C(=O)NCC1CCCO1)CCCC2)c1cccs1` (stereo not drawn), the growth inhibition was -11.2% in assay [1] and 5.31% in assay [2]. Besides, in assay [3], the viability increase is -3.45%. Besides, the viability was 85.9% in assay [4] and 86.6% in assay [5]. In addition, the inhibition in assay [6] is 1%. The RAM network inhibition in assay [7] is 4.75%.
Take `CCOc1cccc(NC(=O)c2ccc(S(=O)(=O)N3CCCC3)cc2)c1`: the growth inhibition in assay [1] is 0.65%; in assay [2], -11.1%. Also, the viability increase in assay [3] is -2.68%. The viability in assay [4] is 87.5%; in assay [5], 82.1%. In addition, the inhibition in assay [6] was 0.965%. Further, the RAM network inhibition in assay [7] is -0.21%.
Turning to `Cc1ccccc1-c1nnc(SCC(=O)Nc2ccc3c(c2)OCCO3)n1N`, the growth inhibition in assay [1] is -1.12%; in assay [2], 10.1%. Moreover, in assay [3], the viability increase is -2.18%. For the same molecule, the viability in assay [4] was 96.7%; in assay [5], 91.7%. In assay [6], the inhibition was 0.6%. Further, the RAM network inhibition in assay [7] was -0.27%.
As to `CCC1CCCCN1C(=O)CSc1nc2c(cnn2-c2ccc(C)cc2)c(=O)[nH]1` (stereo not drawn), the growth inhibition in assay [1] was -3.04%; in assay [2], -5.33%. The viability increase in assay [3] is -3.73%. Further, the viability was 97.2% in assay [4] and 87.1% in assay [5]. Further, the inhibition in assay [6] is 1.71%. For the same molecule, the RAM network inhibition in assay [7] was 6.97%.
For the molecule `O=C(Nc1ccccc1)OCCOc1ccccc1`, the results for the growth inhibition in assay [1] and in assay [2] were -9.16% and 4.62%, respectively. In addition, in assay [3], the viability increase is 2.54%. The viability in assay [4] is 91.7%; in assay [5], 100%. Besides, the inhibition in assay [6] is 2.92%. For the same molecule, the RAM network inhibition in assay [7] was 1.95%.
In the case of `CCOC(=O)CC(=O)Nc1ccc(C(=O)OCC)cc1`, the growth inhibition was 4.17% in assay [1] and 7.02% in assay [2]. For the same molecule, the viability increase in assay [3] is 1.09%. Moreover, the viability in assay [4] is 101%; in assay [5] it was 105%. Further, the inhibition in assay [6] was 1.54%. In assay [7], the RAM network inhibition was 4.84%.
For the molecule `O=C(O)COc1ccc(Br)cc1/C=N/O`, the figures for the growth inhibition in assay [1] and in assay [2] were 5.41% and 3.78%, respectively. For the same molecule, the viability increase in assay [3] was -2.11%. The viability in assay [4] was 92.7%; in assay [5] it was 85.4%. Moreover, the inhibition in assay [6] was 0.975%. Further, the RAM network inhibition in assay [7] was 2.5%.
`Cc1c(C(=O)NCC2CCCO2)sc2nc(-c3ccccc3)cn12` (stereo not drawn): the growth inhibition in assay [1] was 7.17%; in assay [2], 8.27%. For the same molecule, the viability increase in assay [3] is 0.89%. Also, the figures for the viability in assay [4] and in assay [5] were 109% and 95.1%, respectively. For the same molecule, in assay [6], the inhibition is 0.15%. In assay [7], the RAM network inhibition is 1.08%.
Regarding `COc1cc(C2C3=C(CC(c4ccco4)CC3=O)Nc3ccccc3N2C(C)=O)cc(OC)c1OC` (stereo not drawn), the growth inhibition was -0.74% in assay [1] and 8.4% in assay [2]. Further, the viability increase in assay [3] was -3.38%. The figures for the viability in assay [4] and in assay [5] were 91.8% and 89%, respectively. Moreover, in assay [6], the inhibition is 1.3%. The RAM network inhibition in assay [7] was 6.7%.
For `O=C(c1ccccc1)c1ccc(N2CCCC2)cc1`, the growth inhibition in assay [1] was -1.86%; in assay [2], 7.65%. Further, the viability increase in assay [3] is -2.59%. Further, the viability is 93% in assay [4] and 96.4% in assay [5]. Also, the inhibition in assay [6] was 1.23%. Further, in assay [7], the RAM network inhibition was 1.03%.
With `CC1(C)Oc2ccc3ccc(=O)oc3c2/C(=C/Nc2ccccn2)C1=O`, the growth inhibition in assay [1] is -22.4%; in assay [2], -16%. Further, the viability increase in assay [3] was -1.39%. In addition, the viability in assay [4] is 95%; in assay [5], 93.3%. In addition, the inhibition in assay [6] is 4.12%. In addition, in assay [7], the RAM network inhibition is 6.38%.
As for `Cc1nc2sc(C(c3ccccc3)N3CCN(CCO)CC3)c(O)n2n1` (stereo not drawn), the growth inhibition in assay [1] is -5.65%; in assay [2] it was -2.6%. Further, the viability increase in assay [3] was -1.6%. Further, the viability in assay [4] was 106%; in assay [5], 98.6%. Besides, the inhibition in assay [6] was 1.32%. Also, in assay [7], the RAM network inhibition is 4.51%.
In the case of `O=C(Nc1nnc(-c2ccc3c(c2)CCCC3)o1)C1CCCCC1`, the growth inhibition was -16.5% in assay [1] and -4.87% in assay [2]. For the same molecule, in assay [3], the viability increase was -2.6%. Also, the viability in assay [4] is 64.5%; in assay [5], 62%. Further, the inhibition in assay [6] is 3.24%. Further, the RAM network inhibition in assay [7] was 4.48%.
As for `COc1ccc(Cn2nnc3c(=O)[nH]c(C(=O)NCCc4ccc(F)cc4)nc32)cc1OC`, the values for the growth inhibition in assay [1] and in assay [2] were -3.32% and -2.82%, respectively. In addition, the viability increase in assay [3] was -0.55%. The viability in assay [4] is 114%; in assay [5], 100%. Moreover, the inhibition in assay [6] was 2.69%. The RAM network inhibition in assay [7] was 0.97%.
`N#Cc1c2n(c3c(-c4ccccc4)ncnc13)CCC2`: the growth inhibition in assay [1] was -12.9%; in assay [2], -11.2%. In assay [3], the viability increase is -2.25%. The viability was 104% in assay [4] and 98.7% in assay [5]. Further, in assay [6], the inhibition is 2.73%. Further, the RAM network inhibition in assay [7] was 3.93%.
On to `CCOc1ccc2ccccc2c1C(=O)Nc1cc(=O)n(C)c(=O)n1C`, for which the results for the growth inhibition in assay [1] and in assay [2] were -8.05% and -21.5%, respectively. Further, the viability increase in assay [3] is 0.11%. The viability is 107% in assay [4] and 94.4% in assay [5]. Further, the inhibition in assay [6] was 1.17%. For the same molecule, in assay [7], the RAM network inhibition is -1.04%.
For the molecule `COCCCN(C(=O)Nc1ccccc1)C(C)c1ccncc1` (stereo not drawn), the growth inhibition in assay [1] was 2.64%; in assay [2], -0.975%. In addition, the viability increase in assay [3] was -1.88%. The viability in assay [4] is 101%; in assay [5], 94.3%. For the same molecule, the inhibition in assay [6] is 1.18%. Also, the RAM network inhibition in assay [7] is 3.28%.
`CCOC(=O)C(C)n1cnc2c(nnn2-c2cccc(Cl)c2)c1=O` (stereo not drawn): the growth inhibition is -4.37% in assay [1] and -3.95% in assay [2]. The viability increase in assay [3] is 1.78%. The viability was 102% in assay [4] and 92.6% in assay [5]. In assay [6], the inhibition was 2.58%. The RAM network inhibition in assay [7] was 4.24%.
Turning to `CN1CCN(CCCNC(=O)c2cc3c(-c4ccc(Cl)cc4)nn(C)c3s2)CC1`, the growth inhibition is -8.24% in assay [1] and -2.25% in assay [2]. The viability increase in assay [3] was -8.21%. The viability was 2.18% (active) in assay [4] and 2% (active) in assay [5]. For the same molecule, in assay [6], the inhibition is 0.445%. For the same molecule, in assay [7], the RAM network inhibition was 0.92%.
Turning to `Cn1c(=O)[nH]c(=O)c2c1nc(N1CCC(Cc3ccccc3)CC1)n2Cc1ccccc1`, the growth inhibition is -19.2% in assay [1] and -10.1% in assay [2]. Further, the viability increase in assay [3] is -6.11%. Further, the figures for the viability in assay [4] and in assay [5] were 82.8% and 69.5%, respectively. In addition, in assay [6], the inhibition was 2.9%. In assay [7], the RAM network inhibition is 3.08%.
For `COc1ccc(OC)c(NC(=O)CNC(=O)Cn2ccc3ccccc3c2=O)c1`, the growth inhibition is -9.38% in assay [1] and 10.5% in assay [2]. Besides, the viability increase in assay [3] was -1.6%. The values for the viability in assay [4] and in assay [5] were 104% and 90.5%, respectively. For the same molecule, in assay [6], the inhibition is 3.29%. For the same molecule, the RAM network inhibition in assay [7] is -0.05%.
As for `CC(NC(=O)Cc1ccccc1)c1nc2ccccc2[nH]1` (stereo not drawn), the growth inhibition is -3.99% in assay [1] and -1.91% in assay [2]. Moreover, the viability increase in assay [3] was -1.22%. Further, the viability in assay [4] was 108%; in assay [5] it was 97.1%. Also, the inhibition in assay [6] is 0.08%. Further, the RAM network inhibition in assay [7] was 3.75%.
